Measurements published in ChEMBL document CHEMBL1208778, “Synthesis and anti-cancer activity of chalcone linked imidazolones” (2010).
Each block holds one compound with its values, some of them ahead of it. The source made the active and inactive calls. The rule behind the calls is not given here.

Key:
BT-549 = experiment: Growth inhibition of human BT549 cells; assay type: functional
Outline: (§1)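 Five-dose testing was run within the NCI (Bethesda) in vitro Anticancer Screen Program on a panel of 53 human tumour cell lines from nine cancer types. Growth inhibition is reported as GI50.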

SW-620 = experiment: Growth inhibition of human SW620 cells; assay type: functional
Outline: (§2)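 Compounds that passed a preliminary screen were tested at five doses in the NCI (Bethesda) in vitro Anticancer Screen Program against a 53-line human tumour panel spanning leukemia, lung, colon, CNS, melanoma, ovarian, renal, prostate and breast. Growth inhibition is reported as GI50.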

OVCAR-4 = experiment: Growth inhibition of human OVCAR4 cells; assay type: functional; outline: as §1
SN12C = experiment: Growth inhibition of human SN12C cells; assay type: functional; outline: as §2
MCF7 [1] = experiment: Growth inhibition of human MCF7 cells; assay type: functional; outline: as §1
MCF7 [2] = experiment: Cell cycle arrest in human MCF7 cells assessed as accumulation at S phase at 30 uM after 24 hrs by FACS analysis; assay type: functional
Outline: (§3)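 MCF-7 cells were treated at 30 µM for 24 h alongside a DMSO control. Fractions in G0, G1, S and G2/M phases were measured by FACS, and values are means of three experiments.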

T47D = experiment: Growth inhibition of human T47D cells; assay type: functional; outline: as §2
786-0 = experiment: Growth inhibition of human 786-0 cells; assay type: functional; outline: as §1
LOX IMVI = experiment: Growth inhibition of human LOXIMVI cells; assay type: functional; outline: as §1
HCT-116 = experiment: Growth inhibition of human HCT116 cells; assay type: functional; outline: as §1
[3] = Growth inhibition of human Hs 578T cells; assay type: functional; outline: as §1
MCF7 [4] = experiment: Cell cycle arrest in human MCF7 cells assessed as accumulation at G1 phase at 30 uM after 24 hrs by FACS analysis; assay type: functional; outline: as §3
NCI-H322M = experiment: Growth inhibition of human NCI-H322M cells; assay type: functional; outline: as §1
M14 = experiment: Growth inhibition of human M14 cells; assay type: functional; outline: as §1
SK-MEL-5 = experiment: Growth inhibition of human SK-MEL-5 cells; assay type: functional; outline: as §1
HOP-92 = experiment: Growth inhibition of human HOP92 cells; assay type: functional; outline: as §1
SNB-19 = experiment: Growth inhibition of human SNB19 cells; assay type: functional; outline: as §2
TK-10 = experiment: Growth inhibition of human TK10 cells; assay type: functional; outline: as §2
HOP-62 = experiment: Growth inhibition of human HOP62 cells; assay type: functional; outline: as §1
MCF7 [5] = experiment: Cell cycle arrest in human MCF7 cells assessed as accumulation at G2/M phase at 10 uM after 24 hrs by FACS analysis; assay type: functional
Outline: (§4)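 MCF-7 breast carcinoma cells were exposed to 10 µM test compound for 24 h, with DMSO as the vehicle control. Cell-cycle distribution was read by FACS as the percentage of cells in G0, G1, S and G2/M.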

K562 = experiment: Growth inhibition of human K562 cells; assay type: functional; outline: as §1
SK-OV-3 = experiment: Growth inhibition of human SKOV3 cells; assay type: functional; outline: as §2
UO-31 = experiment: Growth inhibition of human UO31 cells; assay type: functional; outline: as §2
NCI-H522 = experiment: Growth inhibition of human NCI-H522 cells; assay type: functional; outline: as §1
MDA-MB-231 = experiment: Growth inhibition of human MDA-MB-231 cells; assay type: functional; outline: as §1
SF-295 = experiment: Growth inhibition of human SF295 cells; assay type: functional; outline: as §1
NCI-H226 = experiment: Growth inhibition of human NCI-H226 cells; assay type: functional; outline: as §1
MCF7 [6] = experiment: Cell cycle arrest in human MCF7 cells assessed as accumulation at G2/M phase at 30 uM after 24 hrs by FACS analysis; assay type: functional; outline: as §3
ACHN = experiment: Growth inhibition of human ACHN cells; assay type: functional; outline: as §1
Malme-3M = experiment: Growth inhibition of human MALME-3M cells; assay type: functional; outline: as §1
SNB-75 = experiment: Growth inhibition of human SNB75 cells; assay type: functional; outline: as §2
A498 = experiment: Growth inhibition of human A498 cells; assay type: functional; outline: as §1
NCI/ADR-RES = experiment: Growth inhibition of human NCI/ADR-RES cells; assay type: functional; outline: as §1
NCI-H460 = experiment: Growth inhibition of human NCI-H460 cells; assay type: functional; outline: as §1
OVCAR-5 = experiment: Growth inhibition of human OVCAR5 cells; assay type: functional; outline: as §1
COLO 205 = experiment: Growth inhibition of human COLO205 cells; assay type: functional; outline: as §1
MCF7 [7] = experiment: Cell cycle arrest in human MCF7 cells assessed as accumulation at G0 phase at 30 uM after 24 hrs by FACS analysis; assay type: functional; outline: as §3
SK-MEL-2 = experiment: Growth inhibition of human SK-MEL-2 cells; assay type: functional; outline: as §1
CAKI-1 = experiment: Growth inhibition of human Caki1 cells; assay type: functional; outline: as §1
KM12 = experiment: Growth inhibition of human KM12 cells; assay type: functional; outline: as §1
A549 = experiment: Growth inhibition of human A549 cells; assay type: functional; outline: as §1
MCF7 [8] = experiment: Cell cycle arrest in human MCF7 cells assessed as accumulation at S phase at 10 uM after 24 hrs by FACS analysis; assay type: functional; outline: as §4
SF-268 = experiment: Growth inhibition of human SF268 cells; assay type: functional; outline: as §1
HCC 2998 = experiment: Growth inhibition of human HCC2998 cells; assay type: functional; outline: as §1
OVCAR-8 = experiment: Growth inhibition of human OVCAR8 cells; assay type: functional; outline: as §1
PC-3 = experiment: Growth inhibition of human PC3 cells; assay type: functional; outline: as §1
MDA-MB-435 = experiment: Growth inhibition of human MDA-MB-435 cells; assay type: functional; outline: as §1
SF-539 = experiment: Growth inhibition of human SF539 cells; assay type: functional; outline: as §1
UACC-257 = experiment: Growth inhibition of human UACC257 cells; assay type: functional; outline: as §2
U-251 = experiment: Growth inhibition of human U251 cells; assay type: functional; outline: as §2
RXF 393 = experiment: Growth inhibition of human RXF393 cells; assay type: functional; outline: as §1
[9] = Growth inhibition of human RPMI8266 cells; assay type: functional; outline: as §1
NCI-H23 = experiment: Growth inhibition of human NCI-H23 cells; assay type: functional; outline: as §1
OVCAR-3 = experiment: Growth inhibition of human OVCAR-3 cells; assay type: functional; outline: as §1
MCF7 [10] = experiment: Cell cycle arrest in human MCF7 cells assessed as accumulation at G0 phase at 10 uM after 24 hrs by FACS analysis; assay type: functional; outline: as §4
SK-MEL-28 = experiment: Growth inhibition of human SK-MEL-28 cells; assay type: functional; outline: as §1
EKVX = experiment: Growth inhibition of human EKVX cells; assay type: functional; outline: as §1
MCF7 [11] = experiment: Cell cycle arrest in human MCF7 cells assessed as accumulation at G1 phase at 10 uM after 24 hrs by FACS analysis; assay type: functional; outline: as §4
HT-29 = experiment: Growth inhibition of human HT-29 cells; assay type: functional; outline: as §1
UACC-62 = experiment: Growth inhibition of human UACC62 cells; assay type: functional; outline: as §2
HCT-15 = experiment: Growth inhibition of human HCT15 cells; assay type: functional; outline: as §1
MCF7 [12] = experiment: Induction of apoptosis in human MCF7 cells assessed as decrease in procaspase 7 level at 30 uM after 24 hrs by Western blot analysis; assay type: functional, cell-based
Outline: (§5)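 MCF-7 breast carcinoma cells were exposed to 30 µM compound for 24 h, with CA-4 as positive control. Cell lysates were then immunoblotted with antibodies to procaspase-7 and cleavage-specific PARP, using β-actin as loading control.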

MCF7 [13] = experiment: Induction of apoptosis in human MCF7 cells assessed as […] in PARP cleavage at 30 uM after 24 hrs by Western blot analysis; assay type: functional, cell-based; outline: as §5

GI50 (BT-549): 2590 nM | GI50 (SW-620): 450 nM | GI50 (OVCAR-4): 3570 nM | GI50 (MCF7 [1]): 440 nM | GI50 (T47D): 3840 nM | GI50 (786-0): 1610 nM | GI50 (HCT-116): 370 nM | GI50 (NCI-H322M): 2660 nM | GI50 (SK-MEL-5): 2030 nM | GI50 (K562): 1270 nM | GI50 (SK-OV-3): 4600 nM | GI50 (NCI-H522): 1850 nM | GI50 (MDA-MB-231): 5480 nM | GI50 (NCI-H226): 35200 nM | GI50 (ACHN): 1820 nM | GI50 (NCI-H460): 1560 nM | GI50 (OVCAR-5): 2640 nM | GI50 (COLO 205): 1840 nM | GI50 (SK-MEL-2): 2630 nM | GI50 (A549): 11800 nM | GI50 (HCC 2998): 1640 nM | GI50 (OVCAR-8): 2530 nM | GI50 (PC-3): 6220 nM | GI50 (MDA-MB-435): 1860 nM | GI50 (U-251): 880 nM | GI50 (NCI-H23): 1630 nM | GI50 (OVCAR-3): 1780 nM | GI50 (SK-MEL-28): 2030 nM | GI50 (HT-29): 1280 nM | GI50 (HCT-15): 1380 nM
SMILES: COc1ccc(-c2cn(-c3cccc(C(=O)/C=C/c4cc(OC)c(OC)c(OC)c4)c3)c(=O)[nH]2)cc1
GI50 (SN12C): 3500 nM | Activity (MCF7 [2]): 8.45% | GI50 (LOX IMVI): 720 nM | GI50 [3]: 3390 nM | Activity (MCF7 [4]): 46.02% | GI50 (M14): 1850 nM | GI50 (HOP-92): 14900 nM | GI50 (SNB-19): 4380 nM | GI50 (TK-10): 3040 nM | GI50 (HOP-62): 5910 nM | Activity (MCF7 [5]): 14.08% | GI50 (UO-31): 1910 nM | GI50 (SF-295): 4950 nM | Activity (MCF7 [6]): 9.51% | GI50 (Malme-3M): 1790 nM | GI50 (SNB-75): 4590 nM | GI50 (A498): 4210 nM | GI50 (NCI/ADR-RES): 1700 nM | Activity (MCF7 [7]): 36.02% | GI50 (CAKI-1): 3050 nM | GI50 (KM12): 1420 nM | Activity (MCF7 [8]): 21.47% | GI50 (SF-268): 3210 nM | GI50 (SF-539): 2000 nM | GI50 (UACC-257): 3040 nM | GI50 (RXF 393): 1920 nM | GI50 [9]: 920 nM | Activity (MCF7 [10]): 3.79% | GI50 (EKVX): 4200 nM | Activity (MCF7 [11]): 60.66% | GI50 (UACC-62): 2060 nM

SMILES: COc1ccc(/C=C\c2cc(OC)c(OC)c(OC)c2)cc1O [COMBRETASTATIN A4]
Activity (MCF7 [2]): 39.63% | Activity (MCF7 [12]): inactive | Activity (MCF7 [13]): inactive | Activity (MCF7 [4]): 25.04% | Activity (MCF7 [5]): 68.8% | Activity (MCF7 [6]): 23.69% | Activity (MCF7 [7]): 11.64% | Activity (MCF7 [8]): 9.96% | Activity (MCF7 [10]): 9.45% | Activity (MCF7 [11]): 11.79%
